Values belong to the compound of their own block, whether it stands above or below them. The source made the active and inactive calls. No cut-off for these calls is given here. Non-standard residues stand in square brackets, D forms with d. Residues, ends and D or L forms follow the SMILES beside them. *: point of attachment. Propanoyl(3-(3-pyridyl)) = O=C(CCc1cccnc1)*; Phe(4-F) = N[C@@H](Cc1ccc(F)cc1)C(=O)O; 2Nal = N[C@@H](Cc1ccc2ccccc2c1)C(=O)O; Acetyl(2-thienyl) = O=C(Cc1cccs1)*; Hydrocinnamoyl = O=C(CCc1ccccc1)*; 4Pal = N[C@@H](Cc1ccncc1)C(=O)O; 2Thi = N[C@@H](Cc1cccs1)C(=O)O; PhAc = O=C(Cc1ccccc1)*; X1 = O=C(CCc1cccs1)*
Experiments:
[1] = tested on: Serum; assay: Retention time in 25% rat serum treated with 1 mM (S)-2-((S)-2-((S)-1-((S)-2-((S)-2-((S)-3-(1H-indol-3-yl)-2-(2-(thiophen-2-yl)acetamido)propanamido)-3-(4-fluorophenyl)propanamido)-5-guanidinopentanoyl)pyrrolidine-2-carboxamido)-5-guanidinopentanamido)succinamide incubated for 30 mins at 37 degC by RP-HPLC method; type: ADME, cell-free; settings: 0.5 h
Method in brief: (§1)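 Peptides incubated in 25% rat serum at 37 °C and sampled over time (10, 30, 60 min). Samples extracted on Sep-Pak C18 cartridges and analysed by C18 RP-HPLC with UV detection at 220 nm. Metabolites identified by mass spectrometry. Recovery of intact peptide measured at 10 or 60 min, in triplicate.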

[2] = tested on: Serum; assay: Drug level in 25% rat serum treated with 1 mM (S)-2-((S)-2-((S)-1-((6S,9S,12S)-12-((1H-indol-3-yl)methyl)-1-amino-9-benzyl-1-imino-8,11,14-trioxo-15-(thiophen-2-yl)-2,7,10,13-tetraazapentadecanecarbonyl)pyrrolidine-2-carboxamido)-5-guanidinopentanamido)succinamide assessed as compound formation at 37 degC by RP-HPLC method; type: ADME, cell-free; method in brief: as §1
[3] = target: T1, Neuromedin-U receptor 1 (Homo sapiens) (UniProt Q9HB89); assay: Agonist activity at human NMUR1 expressed in CHO cells assessed as intracellular calcium flux at 1 and 10 nM by Fluo-4 AM dye based fluorometric imaging method relative to 1000 nM human neuromedin U; type: functional, cell-based
T1 sequence (whole entry): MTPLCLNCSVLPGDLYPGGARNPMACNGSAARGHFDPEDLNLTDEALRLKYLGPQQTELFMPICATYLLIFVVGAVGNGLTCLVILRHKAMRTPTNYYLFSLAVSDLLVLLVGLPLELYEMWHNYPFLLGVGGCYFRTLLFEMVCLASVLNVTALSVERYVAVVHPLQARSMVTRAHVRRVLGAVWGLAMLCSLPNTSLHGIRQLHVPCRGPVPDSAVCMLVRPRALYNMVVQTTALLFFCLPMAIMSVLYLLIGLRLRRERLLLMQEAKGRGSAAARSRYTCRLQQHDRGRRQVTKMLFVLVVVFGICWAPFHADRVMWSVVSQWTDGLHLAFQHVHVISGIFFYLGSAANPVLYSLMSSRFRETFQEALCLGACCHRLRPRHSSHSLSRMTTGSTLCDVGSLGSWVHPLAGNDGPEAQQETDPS

[4] = target: Neuromedin-U receptor 2 (Homo sapiens, UniProt Q9GZQ4); assay: Agonist activity at human NMUR2 expressed in CHO cells assessed as intracellular calcium flux at 1 and 10 nM by Fluo-4 AM dye based fluorometric imaging method relative to 1000 nM human neuromedin U; type: functional, cell-based
[5] = tested on: Serum; assay: Drug level in 25% rat serum treated with 1 mM (S)-2-((S)-2-((S)-1-((6S,9S,12S)-1-amino-9-benzyl-1-imino-12-isobutyl-8,11,14-trioxo-16-phenyl-2,7,10,13-tetraazahexadecanecarbonyl)pyrrolidine-2-carboxamido)-5-guanidinopentanamido)succinamide assessed as compound formation at 37 degC by RP-HPLC method; type: ADME, cell-free; method in brief: as §1
[6] = Drug metabolism in 25% rat serum assessed as drug recovery at 1 mM incubated for 60 mins at 37 degC by RP-HPLC method; type: ADME, cell-free; settings: read-out: Drug recovery; method in brief: as §1
[7] = tested on: Serum; assay: Drug metabolism in 25% rat serum assessed as cleavage at Phe(2)-Arg(3) site at 1 mM at 37 degC by RP-HPLC method; type: ADME, cell-free; settings: 1000 µM; method in brief: as §1
[8] = tested on: Serum; assay: Drug metabolism in 25% rat serum assessed as cleavage at Arg(5)-Asn(6) site at 1 mM at 37 degC by RP-HPLC method; type: ADME, cell-free; settings: 1000 µM; method in brief: as §1
[9] = tested on: Serum; assay: Drug metabolism in 25% rat serum assessed as formation of 3-phenylpropionyl-Leu1-Phe2-Arg3-Pro4-Arg5-OH at 1 mM at 37 degC by RP-HPLC method; type: ADME, cell-free; settings: 1000 µM; method in brief: as §1
[10] = tested on: Serum; assay: Drug metabolism in 25% rat serum assessed as formation of 3-phenylpropionyl-Leu1-Phe2-OH at 1 mM at 37 degC by RP-HPLC method; type: ADME, cell-free; settings: 1000 µM; method in brief: as §1
[11] = Drug metabolism in 25% rat serum assessed as drug recovery at 1 mM incubated for 10 mins at 37 degC by RP-HPLC method; type: ADME, cell-free; settings: read-out: Drug recovery; method in brief: as §1
[12] = tested on: Serum; assay: Drug metabolism in 25% rat serum assessed as formation of 2-thienylacetyl-Trp1-Phe2-Arg3-Pro4-Arg5-OH at 1 mM at 37 degC by RP-HPLC method; type: ADME, cell-free; settings: 1000 µM; method in brief: as §1
[13] = tested on: Serum; assay: Drug metabolism in 25% rat serum assessed as formation of 2-thienylacetyl-Trp1-Phe2-OH at 1 mM at 37 degC by RP-HPLC method; type: ADME, cell-free; settings: 1000 µM; method in brief: as §1
[14] = tested on: Serum; assay: Retention time in 25% rat serum treated with 1 mM (S)-2-((S)-2-((S)-1-((S)-2-((S)-2-((S)-3-(1H-indol-3-yl)-2-(2-(thiophen-2-yl)acetamido)propanamido)-3-(4-fluorophenyl)propanamido)-5-guanidinopentanoyl)pyrrolidine-2-carboxamido)-5-guanidinopentanamido)succinamide incubated for 10 mins at 37 degC by RP-HPLC method; type: ADME, cell-free; method in brief: as §1
[15] = target: T2, Neuromedin-U receptor 1 (Homo sapiens, UniProt Q9HB89); assay: Agonist activity at human NMUR1 expressed in CHO cells assessed as intracellular calcium flux at by Fluo-4 AM dye based fluorometric imaging method; type: functional, cell-based
T2 sequence (Q9HB89 whole entry): T1 sequence (whole entry)
Method in brief: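 Dose–response Ca2+ mobilization in CHO cells stably expressing human NMUR1 or NMUR2. Peptides run at 10^-12–10^-6 M with hNMU as reference. EC50 and intrinsic activity derived from the curves. Triplicate determinations.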

[16] = tested on: Serum; assay: Drug metabolism in 25% rat serum assessed as cleavage at C-terminal Arg-Asn site at 1 mM at 37 degC by RP-HPLC method; type: ADME, cell-free; settings: 1000 µM; method in brief: as §1

Sequence of Neuromedin-U receptor 2 (Q9GZQ4 whole entry): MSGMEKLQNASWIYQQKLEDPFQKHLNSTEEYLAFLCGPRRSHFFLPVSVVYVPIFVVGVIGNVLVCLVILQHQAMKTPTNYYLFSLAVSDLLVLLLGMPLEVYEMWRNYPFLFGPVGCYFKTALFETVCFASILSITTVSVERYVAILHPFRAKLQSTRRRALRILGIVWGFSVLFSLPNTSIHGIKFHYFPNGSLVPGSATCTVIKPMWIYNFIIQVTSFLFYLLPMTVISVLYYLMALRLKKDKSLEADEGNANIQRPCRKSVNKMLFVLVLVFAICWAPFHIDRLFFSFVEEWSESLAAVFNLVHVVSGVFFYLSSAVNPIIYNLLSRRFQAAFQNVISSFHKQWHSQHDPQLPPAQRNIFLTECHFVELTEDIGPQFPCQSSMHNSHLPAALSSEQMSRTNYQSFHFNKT

Compound: CC(C)C[C@H](NC(=O)CCc1ccccc1)C(=O)N[C@@H](Cc1ccccc1)C(=O)N[C@@H](CCCNC(=N)N)C(=O)N1CCC[C@H]1C(=O)N[C@@H](CCCNC(=N)N)C(=O)O (Hydrocinnamoyl-LFRPR-OH)
Drug metabolism [5]: metabolite_detected
remaining at 1 h, 1000 µM [6]: 56.9%

Compound: CC(C)C[C@H](NC(=O)CCc1ccccc1)C(=O)N[C@@H](Cc1ccccc1)C(=O)N[C@@H](CCCNC(=N)N)C(=O)N1CCC[C@H]1C(=O)N[C@@H](CCCNC(=N)N)C(=O)N[C@@H](CC(N)=O)C(N)=O (Hydrocinnamoyl-LFRPRN-NH2)
Activity [3]: Active
Activity [4]: Active
Drug metabolism [7]: metabolite_detected
Drug metabolism [8]: metabolite_detected
Drug metabolism [9]: metabolite_detected
Drug metabolism [10]: metabolite_detected
Drug metabolism [5]: metabolite_detected
remaining at 10 min, 1000 µM [11]: 64%

Compound: N=C(N)NCCC[C@H](NC(=O)[C@@H]1CCCN1C(=O)[C@H](CCCNC(=N)N)NC(=O)[C@H](Cc1ccccc1)NC(=O)[C@H](Cc1ccccc1)NC(=O)Cc1ccccc1)C(=O)N[C@@H](CC(N)=O)C(N)=O (PhAc-FFRPRN-NH2)
Activity [3]: inactive
Activity [4]: inactive

Compound: N=C(N)NCCC[C@H](NC(=O)[C@@H]1CCCN1C(=O)[C@H](CCCNC(=N)N)NC(=O)[C@H](Cc1ccccc1)NC(=O)[C@H](Cc1ccccc1)NC(=O)Cc1cccs1)C(=O)N[C@@H](CC(N)=O)C(N)=O ({Acetyl(2-thienyl)}-FFRPRN-NH2)
Activity [3]: Active
Activity [4]: Active

Compound: N=C(N)NCCC[C@H](NC(=O)[C@@H]1CCCN1C(=O)[C@H](CCCNC(=N)N)NC(=O)[C@H](Cc1ccccc1)NC(=O)[C@H](Cc1c[nH]c2ccccc12)NC(=O)Cc1cccs1)C(=O)N[C@@H](CC(N)=O)C(N)=O ({Acetyl(2-thienyl)}-WFRPRN-NH2)
Activity [3]: Active
Activity [4]: Active
Drug metabolism [7]: metabolite_detected
Drug metabolism [8]: metabolite_detected
Drug metabolism [12]: metabolite_detected
Drug metabolism [13]: metabolite_detected
remaining at 10 min, 1000 µM [11]: 39.8%

Compound: N=C(N)NCCC[C@H](NC(=O)[C@@H]1CCCN1C(=O)[C@H](CCCNC(=N)N)NC(=O)[C@H](Cc1ccncc1)NC(=O)[C@H](Cc1c[nH]c2ccccc12)NC(=O)Cc1cccs1)C(=O)N[C@@H](CC(N)=O)C(N)=O ({Acetyl(2-thienyl)}-W[4Pal]RPRN-NH2)
Activity [3]: inactive
Activity [4]: inactive

Compound: N=C(N)NCCC[C@H](NC(=O)[C@@H]1CCCN1C(=O)[C@H](CCCNC(=N)N)NC(=O)[C@H](Cc1ccc(F)cc1)NC(=O)[C@H](Cc1c[nH]c2ccccc12)NC(=O)Cc1cccs1)C(=O)O ({Acetyl(2-thienyl)}-W[Phe(4-F)]RPR-OH)
Retention_time [14]: 43.7 min
remaining at 1 h, 1000 µM [6]: 54%

Compound: N=C(N)NCCC[C@H](NC(=O)[C@@H]1CCCN1C(=O)[C@H](CCCNC(=N)N)NC(=O)[C@H](Cc1ccccc1)NC(=O)[C@H](Cc1ccccc1)NC(=O)CCc1cccnc1)C(=O)N[C@@H](CC(N)=O)C(N)=O ({Propanoyl(3-(3-pyridyl))}-FFRPRN-NH2)
Activity [3]: Active
Activity [4]: Active

Compound: N=C(N)NCCC[C@H](NC(=O)[C@@H]1CCCN1C(=O)[C@H](CCCNC(=N)N)NC(=O)[C@H](Cc1ccccc1)NC(=O)[C@H](Cc1ccc2ccccc2c1)NC(=O)CCc1cccnc1)C(=O)N[C@@H](CC(N)=O)C(N)=O ({Propanoyl(3-(3-pyridyl))}-[2Nal]FRPRN-NH2)
Activity [4]: Active

Compound: H-FRVDEEFQSPFASQSRGYFLFRPRN-NH2
EC50 [15]: 0.14 nM
Drug metabolism [16]: metabolite_detected

Now from value to compound:

Retention_time [1]: 61.2 min
Compound: O=C(Cc1cccs1)N[C@@H](Cc1c[nH]c2ccccc12)C(=O)N[C@@H](Cc1ccc(F)cc1)C(=O)O

Drug metabolism [2]: metabolite_detected
Compound: O=C(Cc1cccs1)N[C@@H](Cc1c[nH]c2ccccc12)C(=O)N[C@@H](Cc1ccccc1)C(=O)O

Activity [3]: inactive
Activity [4]: inactive
Compound: N=C(N)NCCC[C@H](NC(=O)[C@@H]1CCCN1C(=O)[C@H](CCCNC(=N)N)NC(=O)[C@H](Cc1ccccc1)NC(=O)[C@H](Cc1ccccc1)NC(=O)CCc1ccccc1)C(=O)N[C@@H](CC(N)=O)C(N)=O (Hydrocinnamoyl-FFRPRN-NH2)

Drug metabolism [5]: metabolite_detected
Compound: CC(C)C[C@H](NC(=O)CCc1ccccc1)C(=O)N[C@@H](Cc1ccccc1)C(=O)O (Hydrocinnamoyl-Leu-Phe-OH)

Activity [3]: Active
Activity [4]: Active
Compound: N=C(N)NCCC[C@H](NC(=O)[C@@H]1CCCN1C(=O)[C@H](CCCNC(=N)N)NC(=O)[C@H](Cc1ccccc1)NC(=O)[C@H](Cc1ccccc1)NC(=O)CCc1cccs1)C(=O)N[C@@H](CC(N)=O)C(N)=O (X1-FFRPRN-NH2)

Drug metabolism [2]: metabolite_detected
remaining at 1 h, 1000 µM [6]: 44.7%
Compound: N=C(N)NCCC[C@H](NC(=O)[C@@H]1CCCN1C(=O)[C@H](CCCNC(=N)N)NC(=O)[C@H](Cc1ccccc1)NC(=O)[C@H](Cc1c[nH]c2ccccc12)NC(=O)Cc1cccs1)C(=O)O ({Acetyl(2-thienyl)}-WFRPR-OH)

Activity [3]: inactive
Activity [4]: inactive
Compound: N=C(N)NCCC[C@H](NC(=O)[C@@H]1CCCN1C(=O)[C@H](CCCNC(=N)N)NC(=O)[C@H](Cc1c[nH]cn1)NC(=O)[C@H](Cc1c[nH]c2ccccc12)NC(=O)Cc1cccs1)C(=O)N[C@@H](CC(N)=O)C(N)=O ({Acetyl(2-thienyl)}-WHRPRN-NH2)

Activity [3]: Active
Activity [4]: Active
Compound: N=C(N)NCCC[C@H](NC(=O)[C@@H]1CCCN1C(=O)[C@H](CCCNC(=N)N)NC(=O)[C@H](Cc1cccs1)NC(=O)[C@H](Cc1c[nH]c2ccccc12)NC(=O)Cc1cccs1)C(=O)N[C@@H](CC(N)=O)C(N)=O ({Acetyl(2-thienyl)}-W[2Thi]RPRN-NH2)

Activity [3]: inactive
Activity [4]: inactive
Compound: Ac-FFRPRN-NH2

Drug metabolism [7]: metabolite_notdetected
Drug metabolism [8]: metabolite_notdetected
remaining at 10 min, 1000 µM [11]: 37%
Compound: H-FLFRPRN-NH2
